According to PMC9453980 (ACS Omega, 2022):
Each block holds one compound with its values, some of them ahead of it.

How the values were obtained:
[1] = system: BaPif1 (Bacteroides sp. 2-1-16); assay: fluorescence polarization
HeLa cells [2] = assay: RPA foci formation; type: cell-based, human
Method in brief: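 HeLa cells were seeded for 24 h, then treated with test agents for 24 h. They were fixed in 4% paraformaldehyde for 20 min, permeabilized with 0.3% Triton X-100 and blocked in 5% BSA. Cells were stained overnight at 4 °C for RPA2 and γH2AX, then with fluorescent secondaries and DAPI. Automated microscopy scored the percentage of RPA-foci-positive cells.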

GSK-3β = settings: cited from earlier work
BaPif1 C380A mutant [3] = assay: Filtration-dilution reversibility experiment, C380A mutant; type: biochemical, Bacteroides sp. 2-1-16; settings: filtration experiments
Method in brief: (§1)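 Reversibility test. Wild-type or C380A BaPif1 at 0.1 mg/mL in ATPase buffer was incubated 30 min with 5% DMSO or 50 μM compound in 5% DMSO. It was concentrated on a 10 kDa cut-off centrifugal filter and the retentate diluted 10-fold with buffer. This was done three times (1000-fold total). Residual ATPase activity was then measured by the luciferase ATP assay and expressed as percent inhibition.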

hPif1-HD [4] = molecular target: T1, hPif1-HD (Homo sapiens, UniProt Q9H611); assay: Helicase; type: biochemical; settings: 20 μM hPif1-HD, 20 bp dsDNA with 5′ dT55 tail
T1 sequence (Q9H611 200-641): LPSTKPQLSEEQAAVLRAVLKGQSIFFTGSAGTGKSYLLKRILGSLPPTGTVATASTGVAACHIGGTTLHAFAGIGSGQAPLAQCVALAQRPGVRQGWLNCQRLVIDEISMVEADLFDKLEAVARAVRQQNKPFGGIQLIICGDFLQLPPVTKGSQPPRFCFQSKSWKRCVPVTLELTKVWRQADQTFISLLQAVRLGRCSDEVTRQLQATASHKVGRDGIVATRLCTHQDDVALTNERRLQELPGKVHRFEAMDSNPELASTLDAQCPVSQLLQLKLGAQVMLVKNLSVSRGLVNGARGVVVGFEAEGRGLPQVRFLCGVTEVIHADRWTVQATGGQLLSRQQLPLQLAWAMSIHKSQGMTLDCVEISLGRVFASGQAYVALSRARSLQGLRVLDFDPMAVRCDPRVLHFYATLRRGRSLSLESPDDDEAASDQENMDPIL

hPif1-HD [5] = molecular target: T1, hPif1-HD; assay: ATPase activity assay; type: biochemical
Method in brief: (§2)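 ATP depletion (luciferase) assay. BaPif1 (GST fusion expressed in E. coli BL21(DE3), tag cleaved) or hPif1 helicase domain (aa200-641, N-terminal His6, E. coli BL21(DE3)), at 0.1 mg/mL. Protein was preincubated with a compound dilution series for 30 min at 25 °C in 20 mM Tris-HCl pH 7.5, 150 mM NaCl, 5 mM MgCl2, 5% DMSO final. 100 nM ssDNA and 100 nM ATP were added, 10 min at 25 °C, then stopped with NaOH. Remaining ATP was read as firefly luciferase luminescence.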

BaPif1 [6] = assay: Filtration-dilution reversibility experiment; type: biochemical, Bacteroides sp. 2-1-16; settings: 50 μM compound, three filtration and dilution cycles, 1000-fold dilution
Method in brief: as §1

hPif1-HD [7] = molecular target: T1, hPif1-HD; assay: FP assay of DNA-binding activity
Method in brief: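 Fluorescence polarization read at ex 480/em 520 nm. The hPif1 helicase domain (aa200-641, His6-tagged) was at 10 μM with 0.5 μM FAM-labelled DNA and a titration of test compound. Buffer was 25 mM Tris-HCl pH 7.5, 5 mM MgCl2, with no DTT. IC50 was obtained by fitting the binding curves.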

HeLa cells [8] = assay: Western blot of Pif1, RPA2 and γH2AX; type: cell-based, human; settings: 10 μM TD combined with 2.5 mM HU
Method in brief: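 HeLa lysates were made in RIPA buffer with protease inhibitor at 4 °C and quantified by BCA. 10−30 μg per lane was run on SDS-PAGE and blotted to PVDF. Membranes were blocked 1 h in 5% milk and probed overnight at 4 °C for Pif1, RPA2, γH2AX and GAPDH (loading control). HRP anti-mouse secondary (1:5000, 1 h) and ECL detection followed.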

BaPif1 C234A mutant = assay: FP assay of DNA-binding activity, C234A mutant; parameters: species or system Bacteroides sp. 2-1-16
BaPif1 [9] = assay: Helicase; type: biochemical, Bacteroides sp. 2-1-16; settings: gel-based titration
"Cys-conserved" kinases = settings: 10 μM TD, panel of 68 kinases; cited from earlier work
BaPif1 [10] = assay: F-EMSA assay of BaPif1-dT12 interaction; type: binding, Bacteroides sp. 2-1-16
BaPif1 C380A mutant [11] = assay: FP assay of DNA-binding activity, C380A mutant; parameters: species or system Bacteroides sp. 2-1-16
Method in brief: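 FP competition with FAM-labelled DNA in 25 mM Tris-HCl pH 7.5, 5 mM MgCl2 (ex 480/em 520 nm). The C380A point mutant was made by PCR mutagenesis and purified as for wild type, and was compared with wild-type BaPif1. Each protein was held with 50 μM test compound across a range of DTT concentrations to give dose-response curves.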

BaPif1 [12] = assay: ATPase activity assay; type: biochemical, Bacteroides sp. 2-1-16; settings: read-out: IC50, inhibition of ATPase activity of BaPif1
Method in brief: as §2

Compound: TTTTTTTTTTTTTTTTTT [FAM-dT18]
Kd [1]: 7 µM

Compound: NC(=O)NO [HU, hydroxyurea]
Induction of RPA foci formation (HeLa cells [2]; 2.5 mM HU): efficiently induce RPA foci formation

Reversibility of inhibition of C380A ATPase activity after filtration (BaPif1 C380A mutant [3]): reversible | Concentration at which helicase activity of hPif1-HD was inhibited (hPif1-HD [4]): 7.8 µM | IC50 (hPif1-HD [5]): 2.5 ± 0.1 µM | Reversibility of inhibition of BaPif1 ATPase activity after filtration-dilution (BaPif1 [6]): irreversible | IC50 (hPif1-HD [7]): 5.79 ± 0.6 µM | Sensitivity of C234A mutant to the compound compared with wild-type (BaPif1 C234A mutant): little change | Concentration at which unwinding (helicase) activity of BaPif1 was inhibited (BaPif1 [9]): 4 µM | Sensitivity of C380A mutant to the compound compared with wild-type (BaPif1 C380A mutant [11]): less sensitive | IC50 (BaPif1 [12]): 2.3 ± 0.13 µM
Compound: O=c1sn(-c2cccc3ccccc23)c(=O)n1Cc1ccccc1 [TD, Tideglusib]
Reversibility of GSK-3β inhibition (GSK-3β): irreversibly | Reduction of RPA foci formation (HeLa cells [2]; 10 μM TD combined with 2.5 mM HU, 24 h): 20% | Protein level of Pif1 and RPA (HeLa cells [8]): did not alter | Protein level of γH2AX (HeLa cells [8]): slightly decreased | Number of "Cys-conserved" kinases significantly inhibited ("Cys-conserved" kinases): 10 of the 26 | Blocking of ssDNA binding to BaPif1 (F-EMSA), in words (BaPif1 [10]): could block the binding of single-stranded DNA (ssDNA) to the BaPif1 protein
